# Results of several laboratories.
# Protocols differ between the studies behind these lines.
# CDK2 with cyclin E: Cyclin-dependent kinase 2, with cyclin E (CDK2, Homo sapiens, UniProt P24941)
# CDK2 with cyclin A: Cyclin-dependent kinase 2, with cyclin A (CDK2, Homo sapiens, UniProt P24941)
# CDK2: Cyclin-dependent kinase 2 (CDK2, Homo sapiens, UniProt P24941)
SMILES,target,assay,conditions,measurement,value
O=c1[nH]c2ccccc2n1C1CCN(Cc2ccc(-c3[nH]c4cc5ncnc5cc4nc3-c3ccccc3)cc2)CC1,CDK2 with cyclin E,cell-free assay,0.5 µM,remaining signal,95.6%
Cn1cc(-c2cc(F)cc(N3CCn4c(cc5c4CCCC5)C3=O)c2CO)cc(Nc2ccc(N3CCN(C4COC4)CC3)cn2)c1=O,CDK2 with cyclin A,"enzyme activity, inhibitor",0.1 µM,inhibition,7%
Cc1ncc(C)n2nc(/C=C/c3nc(N4CCCC4)cc(N4CCOCC4)n3)nc12,CDK2 with cyclin A,"enzyme activity, inhibitor",10 µM,inhibition,-3%
N#CC1(c2ccccn2)CCN(Cc2cc(C(=O)O)c(=O)n3ccccc23)CC1,CDK2,"cell-free assay, competition with immobilised ligand",1 µM,remaining binding,100%
C#Cc1n[nH]c2c(-c3cn([C@@H](C)c4ccccc4)c(=O)[nH]c3=O)cc(F)cc12,CDK2 with cyclin A,"enzyme activity, inhibitor",0.1 µM,inhibition,6.3%
Cn1cncc1[C@@](O)(COc1ccc(C#N)cc1-c1ccc(OC(F)(F)F)cc1)c1ccc(C#N)cc1,CDK2,"cell-free assay, competition with immobilised ligand",1 µM,remaining binding,89%
CC(C)(C)c1cc(C=C(C#N)C#N)cc(Br)c1O,CDK2 with cyclin E,"enzyme activity, inhibitor",0.5 µM,remaining activity,77.6%
Cn1cc(-c2cccc(N3CCc4c(sc5c4CC(C)(C)C5)C3=O)c2CO)cc(Nc2ccncn2)c1=O,CDK2 with cyclin A,"enzyme activity, inhibitor",1 µM,inhibition,-4%
Nc1ncc(-c2nc(N3CCOCC3)nc(N3CCOCC3)n2)c(C(F)F)n1,CDK2,"binding, competition with immobilised ligand",10 µM,remaining binding,100%
COc1ncccc1-c1cnn2ccc(N3CCN(C(=O)OC(C)C)CC3)nc12,CDK2,"binding, competition with immobilised ligand",1 µM,remaining binding,99%
O=C(Nc1cccnn1)N1CCN([C@@H]2CCOc3cc(C(F)(F)F)ccc32)CC1,CDK2 with cyclin E,"cell-free assay, inhibitor",20 µM,inhibition,3%
